Screening results as filed in PubChem.
CHOP inh = inhibitors of CHOP promoter induction, primary screen, cell-based, unfolded protein response, luciferase reporter. CHO-K1 CHOP-promoter luciferase, tunicamycin-induced, 15-18 h. inhibition, % at 10 µM. 220,000 compounds, 3.8% hits;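 active = compounds that reduced the stress-induced luciferase reporter signal by more than about 70% of percent inhibition, limit read from the data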
Dynein transport = inhibitors of GR-EGFP nuclear translocation, primary screen, dynein cargo transport inhibitor project, imaging, high-content, 3617.4 mouse cells. test concentration mostly 20 µM; stimulated with dexamethasone, 1 µM; active compounds read low. z-score, hits read low. 220,000 compounds, 0.47% hits;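 active = plate z-score of nuclear minus cytoplasmic receptor signal below a set negative limit, without overly bright fluorescence or cell loss, cut at about -3.5 in these data, passing the limit was not always enough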;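 note: z-score of nuclear minus cytoplasmic ring GR-EGFP intensity difference per well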
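Buffer or medium: tet-free, stripped-serum medium; Also added: dexamethasone, 1.0 µM final; Technique: high-content fluorescence imaging after fixation; Times: 48 h induction, 1 h compound, 30 min dex at 37 °C; Read-out: per-cell GR-EGFP intensity, nucleus versus surrounding cytoplasmic ring, well-averaged.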
b-catenin transl = modulators of beta-catenin nuclear translocation, primary screen, imaging, HeLa cells, immunofluorescence, high-content; nuclear translocation activity, % at 5 µM; 190,000 compounds, 0.3% hits;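 active = nuclear translocation activity above 50% at 5 µM, with a well cell count of 50 or more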;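 note: per-cell ratio of nuclear to cytoplasmic median beta-catenin stain intensity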
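Test system: human HeLa cells, native beta-catenin. Compound dosing: 5 µM primary single dose, 0.1% DMSO, 0.02–20 µM confirmation series. Incubation: compound exposure 24 h at 37°C. Detection: beta-catenin immunostaining with DAPI counterstain, 20x imaging, 6 fields/well. Read-out basis: Nuclear/cytoplasmic beta-catenin signal ratio, % activation.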
Lmaj promast = Leishmania major promastigote growth inhibition, primary screen; Leishmania major promastigotes, resazurin fluorescence viability; inhibition, % at 10 µM; 200,000 compounds, 9% hits; in the data active = inhibition above about 50%;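 note: promastigotes grown with compound for 44 hours at 28 °C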
Autophagy mod = autophagy modulators in MEF cells, primary screen, imaging, high-content, MEF GFP-LC3; MEF GFP-LC3 puncta imaging; test concentration mostly 10 µM; calls only at 10 µM (by protocol); 190,000 compounds, 0.98% hits;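 active = percentage of spot-positive cells more than 3 SD above its plate mean, without a fluorescence outlier flag or 80% toxicity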
MT stabilize HCS = microtubule stabilizers in HeLa cells, primary screen, imaging, high-content imaging | HeLa tubulin immunostaining HCS, 24 h; share of cells brighter than vehicle mean+2SD | % tubulin-high responders, % at 10 µM | 200,000 compounds, 0.83% hits;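 active = plate Z-score above 3 for both tubulin-high and condensed-nucleus cell shares, with cell loss under 80%, at 10 µM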;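 note: anti alpha tubulin signal scored within the nucleus-defined area of each cell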
Hits are given with their value; n = inactive; x = no result given; + = active, no number. Compounds with a hit are over-represented: about 12% of the library has one in this group of screens.

SMILES | CHOP inh | Dynein transport | b-catenin transl | Lmaj promast | Autophagy mod | MT stabilize HCS
O=C(c1cc(Cl)ccc1Cl)N1CCN(c2ccccn2)CC1 | n | n | x | n | n | n
COc1cc(NC(=O)c2ccccc2-c2ccccc2)cc(OC)c1 | n | n | x | n | n | n
CC(OC(=O)c1ccc2c(=O)n3c(nc2c1)CCCCC3)C(N)=O (centres undefined) | n | n | n | n | n | n
CCn1nc(C)c(CN2CCCC(C(=O)c3cccc(OC(C)C)c3)C2)c1C (centres undefined) | n | n | n | 86 | n | n
O=C(OCn1ncc(Cl)c(Cl)c1=O)c1ccccc1Cl | 107 | n | x | 101 | n | n
COC(=O)CS(=O)(=O)c1cc(Br)cc2c1N(C(C)=O)CC2 | n | n | n | n | n | n
O=C(COc1cccc(Br)c1)N/N=C1\CCCc2ccccc21 | 75 | n | n | n | n | n
Cc1cc(S(=O)(=O)NCC(C)C)ccc1OCC(=O)NCc1ccco1 | n | n | n | n | n | n
Cc1ccc([N+](=O)[O-])cc1S(=O)(=O)NCCc1c(C)[nH]c2ccccc12 | n | n | n | 96 | n | n
Cc1nnc(SCCN2CCOCC2)c2nn(-c3ccccc3F)c(C)c12 | n | n | n | 53 | n | n
CSc1ccc(C(=S)N2CCN(C)CC2)cc1 | n | n | n | 94 | n | n
CCN(CC)CCNC(=O)CCCNC(=O)Cn1cnc2sc(C)c(C)c2c1=O | n | n | x | n | n | n
Cc1ccc(-n2cc(C(=O)c3ccc(N4CCN(C)CC4)cc3)nn2)cc1Cl | 70 | n | n | 101 | n | n
COc1ccc(N/C(N)=N/c2nc(C)cc(C)n2)c(OC)c1 | n | n | n | n | n | n
COCCn1c(=NC(=O)c2sc3ccccc3c2Cl)sc2cc(S(N)(=O)=O)ccc21 | 75.3 | n | n | n | n | n
Cc1ccc(NC(=O)c2cc(S(=O)(=O)N3CCC4(CC3)OCCO4)ccc2F)cc1 | n | n | n | 96 | n | n
COc1cccc(NC(=O)CSc2nc3ccccc3c(=O)n2Cc2cccs2)c1 | n | n | n | n | + | n
CCOC(=O)c1ccc(N=c2sc(C(=O)OC)cc(=O)n2C2CC2)cc1 | n | n | x | n | n | n
Cc1cc(OCCN2CCOCC2)nc2ccccc12 | n | n | n | n | n | n
Cc1ccccc1OCC(=O)N1N=C(C(F)(F)F)CC1(O)C(C)(C)C (centres undefined) | n | n | n | n | n | n
CCC(C)[C@H](NC(=O)Nc1ccccc1F)C(=O)O (some centres undefined) | n | n | n | x | x | x
Cn1c(=O)c2c(nc(SCC(=O)N3c4ccccc4CCc4ccccc43)n2C)n(C)c1=O | n | n | n | 52 | n | n
CN(C1CCCC1)C1CCN(C(=O)CNC(=O)/C=C/c2ccc(F)cc2)CC1 | n | n | n | n | n | n
Cc1cc(C(=O)CN2CCCC(C)C2)c(C)n1-c1ccc(F)cc1 (centres undefined) | n | n | n | 73 | n | n
O=C(Nc1cccc(C(F)(F)F)c1)Nc1ccc(N2CCCC2)c(S(=O)(=O)Nc2ccccc2Cl)c1 | 76 | n | n | 100 | n | n
SMILES | CHOP inh | Dynein transport | b-catenin transl | Lmaj promast | Autophagy mod | MT stabilize HCS
COc1ccc(-c2c(C)n([O-])c3c([n+]2=O)CCCCC3)cc1OC | n | n | n | n | n | n
Clc1nc(-c2ccccc2)cc(-c2ccccc2)n1 | n | n | n | n | n | n
CC(=O)c1c(N2CCN(Cc3ccccc3)CC2)nc(=S)n(Cc2ccccc2)c1C | n | n | n | 63 | n | n
CN(CC(O)COC(c1ccccc1)c1ccccc1)C1CCCCC1 (centres undefined) | n | n | n | n | n | n
Cc1ccc(NS(=O)(=O)c2cc(NC(=O)c3ccc4c(c3)NC(=O)CS4)ccc2Cl)c(C)c1 | n | n | n | 87 | n | n
CN1CCN(C(=S)c2ccc(Br)cc2)CC1 | n | n | n | 85 | n | n
COCCCNC(=S)NCCNc1nc2c(C)c(C)ccc2cc1C#N | n | n | n | n | n | n
COc1ccc(NC(=O)Cn2c(=O)n(-c3ccccc3)c(=O)c3oc4ccccc4c32)c(OC)c1 | n | n | n | 61.0 | n | n
CC(Sc1nnc2c(n1)C1(C)CCC2C1(C)C)C(=O)Nc1ccccc1 (centres undefined) | n | n | x | n | n | n
